Source: ChEMBL document CHEMBL3297654, “Synthesis, antimicrobial and cytotoxic activities, and structure-activity relationships of gypsogenin derivatives against human cancer cells” (Eur J Med Chem, 2014)
Calls of active or inactive are those of the source. The rule behind the calls is not given here.

Assays:
Micrococcus luteus [1] = test: Antimicrobial activity against Micrococcus luteus ATCC 9341 assessed as zone of inhibition at 30 mg for 24 hrs at 30 degC by disk diffusion test; format: functional; details: ATCC 9341, 24 h, read-out: DIZ
HT-29 [2] = test: Induction of necrosis in human HT-29 cells at 20 uM after 48 hrs by Hoechst 33258/propidium iodide staining based phase contrast microscopic analysis; format: functional
Method in brief: (§1)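 Cells in 48-well plates treated with 0.5, 10, 20 or 40 µM for 24 and 48 h. Values are read at 48 h, 20 µM for test agents and 0.5 µM for controls. Staining is Hoechst 33258/propidium iodide double staining with fluorescence microscopy. Blue nuclei are viable or early-to-mid apoptotic, and pink nuclei are late apoptotic or necrotic. Apoptosis and necrosis are scored from chromatin condensation as % of cells. Cells are grown at 37 °C in 5% CO2 in RPMI, DMEM or McCoy's 5A with 10–15% heat-inactivated FCS.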

Candida tropicalis = test: Antimicrobial activity against Candida tropicalis assessed as zone of inhibition at 30 uL for 24 hrs at 30 degC by disk diffusion test; format: functional, organism-based
Method in brief: (§2)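 Agar well diffusion on Mueller Hinton agar seeded with 0.1 mL broth culture (18–24 h), adjusted to 0.5 McFarland (about 1×10^8 bacteria or 1×10^6 yeast cells/mL). A 6 mm well is filled with 30 µL of compound from a fresh 1000 µg/mL DMSO stock. Plates are held at 30 °C for 24 h and inhibition zone diameter is read in mm.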

Candida albicans = test: Antimicrobial activity against Candida albicans ATCC 10231 assessed as zone of inhibition at 30 uL for 24 hrs at 30 degC by disk diffusion test; format: functional, organism-based; method in brief: as §2
HT-29 [3] = test: Induction of apoptosis in human HT-29 cells at 20 uM after 48 hrs by Hoechst 33258/propidium iodide staining based phase contrast microscopic analysis; format: functional; method in brief: as §1
Cyberlindnera jadinii = test: Antimicrobial activity against Candida utilis ATCC 9950 assessed as zone of inhibition at 30 uL for 24 hrs at 30 degC by disk diffusion test; format: functional, organism-based; method in brief: as §2
Bacillus cereus [4] = test: Antimicrobial activity against Bacillus cereus ATCC 11778 for 24 hrs by microdillution method; format: functional
Method in brief: (§3)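 Broth microdilution. Compound is dissolved in DMSO (2 mg/mL) and diluted in Mueller Hinton broth as two-fold serial dilutions from 256 to 0.125 µg/mL. Bacteria are pre-grown in nutrient broth at 30 °C, and the final inoculum is about 10^6 cfu/mL. Tests are incubated 37 °C for 24 h. MIC is the lowest concentration giving complete inhibition. Streptomycin is the positive control.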

MCF7 [5] = test: Induction of necrosis in human MCF7 cells at 20 uM after 48 hrs by Hoechst 33258/propidium iodide staining based phase contrast microscopic analysis; format: functional; method in brief: as §1
HeLa [6] = test: Induction of necrosis in human HeLa cells at 20 uM after 48 hrs by Hoechst 33258/propidium iodide staining based phase contrast microscopic analysis; format: functional; method in brief: as §1
Escherichia coli = test: Antimicrobial activity against Escherichia coli ATCC 25922 assessed as zone of inhibition at 30 uL for 24 hrs at 37 degC by disk diffusion test; format: functional, organism-based
Method in brief: (§4)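 Compound (30 µL of a fresh 1000 µg/mL DMSO stock) goes into a 6 mm well cut in Mueller Hinton agar inoculated with 0.1 mL broth culture adjusted to 0.5 McFarland (about 1×10^8 cells/mL). Plates are incubated 24 h at 37 °C, then zone of inhibition diameter is measured in mm.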

HT-29 [7] = test: Antiproliferative activity against human HT-29 cells after 24 and 72 hrs by MTT assay; format: functional, cell-based
Method in brief: (§5)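 ATCC human cell lines are kept in RPMI, DMEM or McCoy's 5A with 10–15% heat-inactivated FCS at 37 °C and 5% CO2. They are seeded at 1×10^4–1×10^5 cells/mL in 48-well plates and exposed to 0.5, 10, 20 or 40 µM. Viability is read by MTT (590 nm) at 24 and 72 h. Growth is expressed relative to untreated cells and IC50 is fitted, in triplicate.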

Nakaseomyces glabratus = test: Antimicrobial activity against Candida glabrata assessed as zone of inhibition at 30 uL for 24 hrs at 30 degC by disk diffusion test; format: functional, organism-based; method in brief: as §2
HL-60 [8] = test: Induction of necrosis in human HL60 cells at 20 uM after 48 hrs by Hoechst 33258/propidium iodide staining based phase contrast microscopic analysis; format: functional; method in brief: as §1
Bacillus subtilis [9] = test: Antimicrobial activity against Bacillus subtilis ATCC 6633 assessed as zone of inhibition at 30 uL for 24 hrs at 30 degC by disk diffusion test; format: functional; method in brief: as §2
Bacillus cereus [10] = test: Antimicrobial activity against Bacillus cereus ATCC 11778 assessed as zone of inhibition at 30 uL for 24 hrs at 30 degC by disk diffusion test; format: functional; method in brief: as §2
HL-60 [11] = test: Induction of apoptosis in human HL60 cells at 20 uM after 48 hrs by Hoechst 33258/propidium iodide staining based phase contrast microscopic analysis; format: functional; method in brief: as §1
Caco-2 [12] = test: Antiproliferative activity against human Caco2 cells after 24 and 72 hrs by MTT assay; format: functional, cell-based; method in brief: as §5
Caco-2 [13] = test: Induction of necrosis in human Caco2 cells at 20 uM after 48 hrs by Hoechst 33258/propidium iodide staining based phase contrast microscopic analysis; format: functional; method in brief: as §1
SAOS-2 [14] = test: Induction of necrosis in human Saos2 cells at 20 uM after 48 hrs by Hoechst 33258/propidium iodide staining based […] microscopic analysis; format: functional; method in brief: as §1
Enterococcus faecalis = test: Antimicrobial activity against Enterococcus faecalis ATCC 29212 assessed as zone of inhibition at 30 uL for 24 hrs at 37 degC by disk diffusion test; format: functional, organism-based; method in brief: as §4
[15] = test system: Staphylococcus epidermidis; test: Antimicrobial activity against Staphylococcus epidermidis ATCC 12228 assessed as zone of inhibition at 30 uL for 24 hrs at 37 degC by disk diffusion test; format: functional, organism-based; method in brief: as §4
Bacillus subtilis [16] = test: Antimicrobial activity against Bacillus subtilis ATCC 6633 for 24 hrs by microdillution method; format: functional; method in brief: as §3
HeLa [17] = test: Induction of apoptosis in human HeLa cells at 20 uM after 48 hrs by Hoechst 33258/propidium iodide staining based phase contrast microscopic analysis; format: functional; method in brief: as §1
Klebsiella pneumoniae = test: Antimicrobial activity against Klebsiella pneumoniae ATCC 13882 assessed as zone of inhibition at 30 uL for 24 hrs at 37 degC by disk diffusion test; format: functional, organism-based; method in brief: as §4
MCF7 [18] = test: Induction of apoptosis in human MCF7 cells at 20 uM after 48 hrs by Hoechst 33258/propidium iodide staining based phase contrast microscopic analysis; format: functional; method in brief: as §1
Proteus vulgaris = test: Antimicrobial activity against Proteus vulgaris ATCC 33420 assessed as zone of inhibition at 30 uL for 24 hrs at 37 degC by disk diffusion test; format: functional, organism-based; method in brief: as §4
Bacillus thuringiensis [19] = test: Antimicrobial activity against Bacillus thuringiensis assessed as zone of inhibition at 30 uL for 24 hrs at 30 degC by disk diffusion test; format: functional; method in brief: as §2
Salmonella typhimurium = test: Antimicrobial activity against Salmonella typhimurium ATCC 14028 assessed as zone of inhibition at 30 uL for 24 hrs at 37 degC by disk diffusion test; format: functional, organism-based; details: Salmonella enterica subsp. enterica serovar Typhimurium; method in brief: as §4
HL-60 [20] = test: Antiproliferative activity against human HL60 cells after 24 and 72 hrs by MTT assay; format: functional, cell-based; method in brief: as §5
Saccharomyces cerevisiae = test: Antimicrobial activity against Saccharomyces cerevisiae ATCC 9763 assessed as zone of inhibition at 30 uL for 24 hrs at 30 degC by disk diffusion test; format: functional, organism-based; method in brief: as §2
Bacillus thuringiensis [21] = test: Antimicrobial activity against Bacillus thuringiensis for 24 hrs by microdillution method; format: functional; method in brief: as §3
Caco-2 [22] = test: Induction of apoptosis in human Caco2 cells at 20 uM after 48 hrs by Hoechst 33258/propidium iodide staining based phase contrast microscopic analysis; format: functional; method in brief: as §1
Micrococcus luteus [23] = test: Antimicrobial activity against Micrococcus luteus ATCC 9341 assessed as zone of inhibition at 30 uL for 24 hrs at 30 degC by disk diffusion test; format: functional, organism-based; method in brief: as §2
MCF7 [24] = test: Antiproliferative activity against human MCF7 cells after 24 and 72 hrs by MTT assay; format: functional, cell-based; method in brief: as §5
HeLa [25] = test: Antiproliferative activity against human HeLa cells after 24 and 72 hrs by MTT assay; format: functional, cell-based; method in brief: as §5
SAOS-2 [26] = test: Induction of apoptosis in human Saos2 cells at 20 uM after 48 hrs by Hoechst 33258/propidium iodide staining based phase contrast microscopic analysis; format: functional; method in brief: as §1
[27] = Antiproliferative activity against human Saos2 cells after 24 and 72 hrs by MTT assay; format: functional, cell-based; details: SAOS-2; method in brief: as §5
Pseudomonas aeruginosa = test: Antimicrobial activity against Pseudomonas aeruginosa ATCC 35032 assessed as zone of inhibition at 30 uL for 24 hrs at 37 degC by disk diffusion test; format: functional, organism-based; method in brief: as §4
Staphylococcus aureus = test: Antimicrobial activity against Staphylococcus aureus ATCC 25923 assessed as zone of inhibition at 30 uL for 24 hrs at 37 degC by disk diffusion test; format: functional, organism-based; method in brief: as §4

Q: With `CN(C)[C@@H]1C(O)=C(C(N)=O)C(=O)[C@@]2(O)C(O)=C3C(=O)c4c(O)cccc4[C@@](C)(O)[C@H]3C[C@@H]12` [TETRACYCLINE] as the compound, how does the zone of inhibition at 30000 µg/disc (Micrococcus luteus [1]) read?
A: 26 mm

Q: For `CC1(C)CC[C@]2(C(=O)OCc3ccccc3)CC[C@]3(C)C(=CC[C@@H]4[C@@]5(C)CC[C@H](O)[C@@](C)(C=O)[C@@H]5CC[C@]43C)[C@@H]2C1`, which Activity (HT-29 [2]) is on record?
A: 22%

Q: What about the “diameter of the inhibition zone (DIZ)” value (Candida tropicalis) of the same compound?
A: inactive

Q: What about the “diameter of the inhibition zone (DIZ)” value (Candida albicans) of the same compound?
A: inactive

Q: And the Activity (HT-29 [3])?
A: 1%

Q: What about the “diameter of the inhibition zone (DIZ)” value (Cyberlindnera jadinii) of the same compound?
A: inactive

Q: What about the MIC (Bacillus cereus [4]) of the same compound?
A: inactive

Q: And the Activity (MCF7 [5])?
A: 57%

Q: And the Activity (HeLa [6])?
A: 45%

Q: What about the “diameter of the inhibition zone (DIZ)” value (Escherichia coli) of the same compound?
A: inactive

Q: And the IC50 (HT-29 [7])?
A: 8.51 µM

Q: And the “diameter of the inhibition zone (DIZ)” value (Nakaseomyces glabratus)?
A: inactive

Q: What about the Activity (HL-60 [8]) of the same compound?
A: 48%

Q: And the “diameter of the inhibition zone (DIZ)” value (Bacillus subtilis [9])?
A: inactive

Q: And the “diameter of the inhibition zone (DIZ)” value (Bacillus cereus [10])?
A: inactive

Q: And the Activity (HL-60 [11])?
A: 6%

Q: What about the IC50 (Caco-2 [12]) of the same compound?
A: 11.1 µM

Q: And the Activity (Caco-2 [13])?
A: 15%

Q: What about the Activity (SAOS-2 [14]) of the same compound?
A: 30%

Q: What about the “diameter of the inhibition zone (DIZ)” value (Enterococcus faecalis) of the same compound?
A: inactive

Q: And the “diameter of the inhibition zone (DIZ)” value [15]?
A: inactive

Q: What about the MIC (Bacillus subtilis [16]) of the same compound?
A: inactive

Q: And the Activity (HeLa [17])?
A: 4%

Q: And the “diameter of the inhibition zone (DIZ)” value (Klebsiella pneumoniae)?
A: inactive

Q: And the Activity (MCF7 [18])?
A: 4%

Q: And the “diameter of the inhibition zone (DIZ)” value (Proteus vulgaris)?
A: inactive

Q: And the “diameter of the inhibition zone (DIZ)” value (Bacillus thuringiensis [19])?
A: inactive

Q: And the “diameter of the inhibition zone (DIZ)” value (Salmonella typhimurium)?
A: inactive

Q: What about the IC50 (HL-60 [20]) of the same compound?
A: 8.14 µM

Q: And the “diameter of the inhibition zone (DIZ)” value (Saccharomyces cerevisiae)?
A: inactive

Q: And the MIC (Bacillus thuringiensis [21])?
A: inactive

Q: And the Activity (Caco-2 [22])?
A: 1%

Q: What about the “diameter of the inhibition zone (DIZ)” value (Micrococcus luteus [23]) of the same compound?
A: inactive

Q: And the IC50 (MCF7 [24])?
A: 5.15 µM

Q: And the IC50 (HeLa [25])?
A: 74.2 µM

Q: What about the Activity (SAOS-2 [26]) of the same compound?
A: 9%

Q: What about the IC50 [27] of the same compound?
A: 12.7 µM

Q: What about the “diameter of the inhibition zone (DIZ)” value (Pseudomonas aeruginosa) of the same compound?
A: inactive

Q: What about the “diameter of the inhibition zone (DIZ)” value (Staphylococcus aureus) of the same compound?
A: inactive
